An excerpt weighted towards active compounds, which were near 2% of everything screened.
Rpn11 block: Rpn11 (PSMD14) deubiquitinase inhibitors, primary screen, biochemical, fluorescence polarization, uHTS. inhibition, % at 20 µM. 360,000 tested, 0.59% active. 26S proteasome non-ATPase regulatory subunit 14 (Homo sapiens), O00487. human 26S proteasome, Ub4-pepOG fluorescence polarization; 20S core pre-blocked with epoxomicin;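 active = inhibition at 20 µM, scaled to each plate's controls, above about 33%, limit read from the data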
LMPTP block: LMPTP phosphatase inhibitors, primary screen, biochemical, fluorescence intensity, uHTS. Low molecular weight phosphotyrosine protein phosphatase (Homo sapiens), P24666. recombinant LMPTP-A, OMFP fluorogenic substrate. AID 651560, 2012. 360,000 tested, 0.22% active. inhibition, % at 20 µM;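 active = compounds that cut the enzyme signal by at least half of the control window in the single-dose screen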
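Material: LMPTP-A; amount: 0.625 nM enzyme; doses: single 20 µM dose; times: reaction 50 min, room temperature, dark; technique: fluorescence intensity of OMFP turnover product; benchmarks: no-enzyme and uninhibited controls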
DNMT1 inh: human DNMT1 methyltransferase inhibitors, primary screen, biochemical, molecular beacon, fluorescence, HinP1I cleavage, uHTS; inhibition (reported as % activation of signal), % at 10 µM; 360,000 tested, 0.83% active; AID 588458, 2011; in the data active = inhibition above about 50%
STEP inh: STEP phosphatase inhibitors, primary screen, biochemical, fluorescence intensity, uHTS | Tyrosine-protein phosphatase non-receptor type 5 (Homo sapiens), P54829 | recombinant STEP, OMFP fluorogenic substrate | inhibition, % at 20 µM | 360,000 tested, 0.25% active;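 active = inhibition at 20 µM, scaled per plate between control wells, above about 37%, limit read from the data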
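System: STEP (striatal-enriched tyrosine phosphatase) enzyme, cell-free; medium: Bis-Tris pH 6.0 buffer with DTT, detergent; dosing: 20 µM, 1% DMSO; times: reaction 20 min, ambient temperature; detection: fluorescence, 480/540 nm; read-out basis: normalized % inhibition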
Scp-1 inhibitor: Scp-1 phosphatase inhibitors, primary screen, biochemical, colorimetric, uHTS; Carboxy-terminal domain RNA polymerase II polypeptide A small phosphatase 1 (Homo …; Recombinant Scp1, phosphopeptide, malachite green phosphate absorbance; inhibition, % at 20 µM; 340,000 tested, 0.88% active;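 active = inhibition above about 50% at 20 µM, limit read from the data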
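Test system: SCP-1 catalytic domain; Buffer or medium: Acidic Tris acetate buffer with magnesium and detergent; Also added: Phosphorylated 17-residue peptide substrate; Compound: single 20 µM dose, 1% DMSO; Schedule: enzyme reaction 45 min at room temperature, colour 5 min, stabilisation 30 min; Signal: Phosphate-binding colour reagent, absorbance read at 630 nm.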
Rpn11 inh conf: Rpn11 (PSMD14) deubiquitinase inhibitors, confirmation, biochemical, fluorescence polarization, single concentration; shares compounds with Rpn11 block; purified human 26S proteasome, Ub4-pepOG fluorescence polarization; proteasome pretreated with epoxomicin; inhibition, % at 20 µM; 1,900 tested, 29% active; AID 602318, 2012
MMP-2 counter: MMP-2 enzyme inhibition, confirmation, counter-screen for RPN11 inhibitor project, biochemical, fluorescence, single concentration; inhibition, % at 20 µM; recombinant MMP-2, FRET peptide cleavage fluorescence; 1,900 tested, 4% active; shares compounds with Rpn11 block;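 also: human MMP-2 activated beforehand with APMA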
Thrombin inh: bovine thrombin protease inhibition, confirmation, counter-screen for Rpn11 inhibitor project, biochemical, fluorescence polarization, single concentration; 1,900 tested, 13% active; inhibition, % at 20 µM; shares compounds with Rpn11 block; AID 602333, 2012; bovine thrombin cleavage of Ub4-pepOG;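 active = mean inhibition at least 40% at 20 µM, or signal 3 deviations below plate average, so some actives read negative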
Target sequence (P00735 whole entry, looked up): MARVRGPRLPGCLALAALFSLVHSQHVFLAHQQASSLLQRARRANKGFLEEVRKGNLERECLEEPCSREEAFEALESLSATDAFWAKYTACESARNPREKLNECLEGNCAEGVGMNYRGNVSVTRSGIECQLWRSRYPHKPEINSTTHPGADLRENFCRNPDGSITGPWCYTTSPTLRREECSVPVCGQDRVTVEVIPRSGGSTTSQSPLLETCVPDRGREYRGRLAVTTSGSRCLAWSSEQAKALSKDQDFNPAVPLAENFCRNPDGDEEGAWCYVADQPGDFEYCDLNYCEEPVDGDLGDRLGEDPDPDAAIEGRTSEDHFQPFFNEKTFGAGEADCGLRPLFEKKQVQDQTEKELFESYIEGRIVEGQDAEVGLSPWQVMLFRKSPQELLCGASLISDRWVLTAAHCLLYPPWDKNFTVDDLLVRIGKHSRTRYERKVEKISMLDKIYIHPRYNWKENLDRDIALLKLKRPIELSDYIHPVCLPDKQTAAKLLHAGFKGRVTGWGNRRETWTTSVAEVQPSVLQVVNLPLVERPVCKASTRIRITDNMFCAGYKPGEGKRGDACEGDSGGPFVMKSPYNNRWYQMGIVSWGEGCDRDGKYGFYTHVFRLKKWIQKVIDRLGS
Numbers stand for hits; n = inactive; x = no result given; + = active, no number. Rule as the data show it, unless noted: active = inhibition above about 40%; inactive = the rest.

SMILES	Rpn11 block	LMPTP block	DNMT1 inh	STEP inh	Scp-1 inhibitor	Rpn11 inh conf	MMP-2 counter	Thrombin inh
O=C(c1cccn(Cc2ccc(Cl)c(Cl)c2)c1=O)N1CCOCC1	102	n	n	n	n	n	n	n
CCOC(=O)c1ccc(N2N=C(C)/C(=C/C=C/c3ccco3)C2=O)cc1	n	n	n	n	n	x	x	x
COc1ccc(CN(CC(=O)NCc2ccccc2)C(=O)CCC(=O)Nc2nccs2)cc1	n	n	n	n	n	x	x	x
Cc1cccc(C)c1NC(=O)/C(C#N)=C/c1ccc(-c2ccc(C(=O)O)cc2)o1	n	n	n	n	n	x	x	x
CC1NC(=O)c2ccccc2-n2c1nc1ccc(F)cc1c2=O (stereo unspecified)	n	n	n	n	x	x	x	x
O=C(COC(=O)c1c(F)cccc1F)NC(=O)NCc1ccccc1	n	n	n	n	x	x	x	x
N#CC(C(=O)NCCc1ccccc1)c1nc2ccccc2nc1N1CCCCC1 (stereo unspecified)	102.1	n	n	n	n	n	n	n
CCCC(=O)NC(c1cccs1)c1cc([N+](=O)[O-])c2cccnc2c1O (stereo unspecified)	47	n	n	n	n	66	n	n
CC(Oc1ccc(C#N)cc1)C(=O)N1CC=C(c2ccccc2)CC1 (stereo unspecified)	n	n	n	n	n	x	x	x
CCCCCCSc1ccc(-c2nc3cc(C)ccn3c2NC2CCCCC2)cc1	58	n	n	n	n	n	n	n
Cc1ccc(NC(=O)CS(=O)CC(=O)Nc2cnc3ccccc3c2)cc1Cl (stereo unspecified)	49	n	n	n	n	n	n	n
COC(=O)c1cc(C(=O)Nc2nnc(CC(C)C)s2)cc([N+](=O)[O-])c1	n	n	n	n	n	x	x	x
CCC(C)NC(=O)C1c2cc(OC)c(OC)cc2C(=O)N(C)C1c1cccs1 (stereo unspecified)	158	n	n	n	n	n	n	n
Cc1ccc(NC2=C/C(=N/S(=O)(=O)c3cccs3)c3ccccc3C2=O)cc1	n	n	n	n	n	x	x	x
COc1cccc(-c2nn(C)c3sc(C(=O)NCCCN(C)Cc4ccccc4)cc23)c1	88	n	n	n	n	n	n	n
N=C1/C(=C\c2ccc(-c3cc(Cl)cc(Cl)c3)o2)C(=O)N=C2SC=C(c3ccccc3)N12	n	n	n	n	n	x	x	x
COc1cc(/C=C/c2nc3ccccc3c(=O)[nH]2)cc(Br)c1O	109	n	n	n	n	43	n	n
O=C(N/N=C\c1ccc(-c2ccc([N+](=O)[O-])cc2)o1)C1COc2ccccc2O1 (stereo unspecified)	39	n	n	n	n	46	n	n
O=[N+]([O-])c1ccc(-c2ccc(/C=N/n3cnnc3)o2)c(Br)c1	n	n	n	n	n	x	x	x
O=C(Nc1cccc(-c2cnc3ccccc3n2)c1)c1ccccc1	n	n	n	n	n	x	x	x
O=C(O)CN1C(=O)/C(=C/C=C/c2ccccc2)SC1=S	n	n	n	n	n	x	x	x
Cc1ccc(NC(=O)COC(=O)c2ccc(-n3nc(C)cc3C)cc2)c(F)c1	n	n	n	n	n	x	x	x
CNS(=O)(=O)c1ccc2nc(NC(=O)/C=C/c3ccco3)sc2c1	56.6	n	n	n	n	n	n	n
COc1ccc(/C(C)=N/NC(=O)c2nnn(-c3nonc3N)c2-c2ccccc2)cc1	80	52	n	n	n	93	n	n
Cc1cc[n+](-c2nc3ccccc3nc2C(=C=[N-])C#N)cc1	n	n	n	n	n	x	x	x
SMILES	Rpn11 block	LMPTP block	DNMT1 inh	STEP inh	Scp-1 inhibitor	Rpn11 inh conf	MMP-2 counter	Thrombin inh
O=C(C1=C(O)C(=O)N(c2ncccn2)C1c1ccc(Cl)c(Cl)c1)c1ccco1 (stereo unspecified)	41	n	n	n	n	n	n	n
CCOC(=O)C1=C(C)Nc2nnnn2C1c1cccc(OC)c1OC (stereo unspecified)	+	n	n	n	n	n	n	n
Cc1ccn2c(NC3CCCCC3)c(-c3cccc(-c4cccc(Cl)c4)c3)nc2c1	44	n	n	n	n	n	n	n
O=C1CS(=O)(=O)N(Cc2ccccc2F)c2ccc(Br)cc21	50.0	n	n	n	n	n	n	n
O=[N+]([O-])c1ccc(N=Cc2sc3ccccc3c2O)cc1	62	n	n	n	n	n	n	n
COc1ccccc1/C=C/C=N/n1c(-c2ccco2)n[nH]c1=S	n	n	n	n	n	x	x	x
CCN1C(=S)SC(=O)C1=C1C=C(C)N(Cc2ccco2)C(C)=C1	46	n	n	n	n	n	n	n
Cc1cc(C(F)F)n2nc(C(=O)Nc3sc4c(c3C#N)CCC4)nc2n1	n	n	n	n	n	x	x	x
Cc1ccc(-c2c(C#N)c(N)nc3c2CCCCC3)cc1	n	n	n	n	n	x	x	x
CCCCOCCCNC(=O)C[C@@H]1C[C@@]2(C(=O)OCC)CCC=C2N(Cc2ccc(Cl)cc2Cl)C1=O	x	n	x	x	x	x	x	x
CCc1ccc2[nH]c(=O)c(CN(Cc3ccccc3OC)Cc3nnnn3Cc3ccco3)cc2c1	45	n	n	n	n	n	n	n
CN(CC(=O)Nc1ccccc1Cl)C(=O)Cn1cnc2ccccc2c1=O	n	n	n	n	n	x	x	x
O=C(O)c1cc(N=Nc2c(O)ccc3ccccc23)cc(C(=O)O)c1	n	n	n	n	n	x	x	x
CCCCCOC(=O)c1c(N)n(CCOC)c2nc3ccccc3nc12	n	n	n	n	n	x	x	x
Cc1cc(Br)ccc1NC(=O)CN(C)C(=O)c1ccc2ccccc2n1	n	n	n	n	n	x	x	x
CCN(CC)c1cc(C(F)(F)F)nc(-c2ccccn2)n1	144	n	n	n	n	n	n	n
Cc1cccc(S(=O)(=O)NC2CCCCCCC2)c1	n	n	n	n	n	x	x	x
CC(CCc1ccccc1)NC(=O)COC(=O)c1ccc(NC(=O)CC#N)cc1 (stereo unspecified)	n	n	n	n	n	x	x	x
